We go through 15 compounds from PubChem BioAssay.

In general, inhibition refers to the relative decrease from the control value, in per cent.

A short description of assay [1]: inhibitors of TNFa-induced NFkB p65 translocation, primary screen, imaging, HUVEC, MLSMR starter and 10KST1 sets (AID 438).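 Further: compound added about 3h40 before a 20 min TNFalpha stimulation.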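 On inhibition: signal is the nuclear over cytoplasmic p65 intensity ratio per well.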 The conditions noted are these: HUVEC TNFa-induced p65 nuclear translocation; cell count: measured here: nuclei count (cytotoxicity indicator), at 2.08 µM; inhibition: at 2 µM, stronger effect = higher value, 0% TNFa-plus-vehicle, 100% no-TNFa wells.
A short description of assay [2]: inhibitors of mutant huntingtin aggregation, primary screen, imaging, exon1htt(103Q)mCFP cells, high-content imaging (AID 483;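 active means visual image review flags a hit and inhibition of aggregation exceeds 20%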;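 further: compound exposure lasted 3 days before fixation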;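 on nuclei count: percent of the per-plate median nuclei count of sample wells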). The conditions noted are these: exon1htt(103Q)mCFP cell line, aggregate imaging, at 2 µM; inhibition of aggregation: stronger effect = higher value; nuclei count: measured here: cell count, toxicity.
Assay [3] is described as follows: inhibitors of E-selectin induction by TNFa, primary screen, imaging, HUVEC, immunofluorescence, MLSMR starter and 10KST1 sets (AID 487;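 active means visually confirmed hit in the image check and inhibition above 20%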;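 on inhibition: signal is fraction of cell area covered by stained E-selectin grains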;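 on nuclei count: 100% = median nuclei count of all wells on the same plate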). The conditions noted are these: HUVEC TNFalpha-induced E-selectin immunofluorescence imaging, at 2 µM; inhibition: stronger effect = higher value; nuclei count: measured here: cell number, toxicity.
Assay [4] deals with Voltage-gated potassium channel subunit beta-2 (Rattus norvegicus) (UniProt P62483). As to the kind of experiment: KvBeta enzyme negative modulators, primary screen, biochemical, NADPH fluorescence (AID 622;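 active means fluorescence slope higher than the sample average by over 3 SD, cut at about -0.22 in these data, passing the limit was not always enough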;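 further: slope of raw intensity against log time taken from 70 to 1610 s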). To be noted: recombinant KvBeta, 4-cyanobenzaldehyde reduction, at 10 µM, stronger effect = higher value.
Voltage-gated potassium channel subunit beta-2 (Rattus norvegicus), sequence (P62483 whole entry, looked up): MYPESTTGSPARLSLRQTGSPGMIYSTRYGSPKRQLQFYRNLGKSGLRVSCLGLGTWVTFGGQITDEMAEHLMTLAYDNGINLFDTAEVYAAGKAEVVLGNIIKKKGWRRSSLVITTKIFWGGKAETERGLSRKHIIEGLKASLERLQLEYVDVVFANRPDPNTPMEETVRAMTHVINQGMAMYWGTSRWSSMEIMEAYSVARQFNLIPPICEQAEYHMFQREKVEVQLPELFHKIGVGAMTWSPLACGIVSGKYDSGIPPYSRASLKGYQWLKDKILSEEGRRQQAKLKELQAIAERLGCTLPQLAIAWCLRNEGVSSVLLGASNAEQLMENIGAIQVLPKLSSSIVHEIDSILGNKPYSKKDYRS
The target is the same in assay [5]. In words: KvBeta positive modulators, primary screen, biochemical, NADPH fluorescence (AID 623;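 active means NADPH fluorescence slope more negative than the mean of all samples by about 3 SD, 99.7% confidence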;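 further: fluorescence intensity change per second fitted from 20 to 320 s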). To be noted: Recombinant KvBeta, NADPH fluorescence decrease slope, 10 min; at 10 µM; stronger effect = lower value.
In assay [6] the target is Muscarinic acetylcholine receptor M4 (Homo sapiens) (UniProt P08173). In words: compounds altering M4/GIRK thallium flux, either direction, primary screen, M4 allosteric agonist project, cell-based, HEK293 M4/GIRK, BTC-AM (AID 625;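 active means fluorescence slope after compound addition differing from the mean of all tested samples at 99.7% confidence, mostly higher but some lower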;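 further: thallium influx through GIRK channels coupled to M4 in HEK293 cells with BTC-AM dye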). The conditions noted are these: at 10 µM, actives lie on both sides. The procedure, abridged:
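System: HEK293 cells with M4 receptor and GIRK channels | Incubation: Cells overnight at 37 °C, BTC-AM loading 1 h, reads 2 min total | Technique: Kinetic BTC-AM fluorescence sampled at 1 Hz, 10 s pre-addition baseline | Measure: Post-addition slope, 15–24 s, of baseline-normalized fluorescence | Control set: Carbachol positive, DMSO negative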

A short description of assay [7]: inhibitors of Sendai virus-induced IRF3 signaling, primary screen, TLR/RLR signaling modifier project, cell-based, Sendai virus stimulus, luciferase, 10K MLSCN set (AID 602276;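 active means inhibition at or above 50% at 10 µM; inactive means inhibition below 50%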;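 further: firefly luciferase from ISG56 promoter only with Renilla not read in this screen; 0% = Sendai virus plus DMSO and 100% = medium plus DMSO without virus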). The conditions noted are these: HEK293 RL24 IRF3 luciferase reporter, at 10 µM, stronger effect = higher value.
The nature of assay [8]: inhibitors of poly I:C-induced TLR3 signaling, primary screen, cell-based, poly I:C stimulus, luciferase, 10K MLSCN set (AID 602277;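 active means inhibition of the reporter signal at or above 50%; inactive means inhibition below 50%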). The conditions noted are these: HEK293-TLR3 RL24 IRF3 luciferase reporter, at 10 µM, stronger effect = higher value. A general note: Reporter assays use an easily measured gene product as a stand-in for the process of interest.

The source made the active and inactive calls.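 How the source made its calls, unless noted: active means inhibition above 20% together with a positive visual image hit; inconclusive means visual image hit but inhibition not above 20%; inactive means no visual image hit.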

Muscarinic acetylcholine receptor M4 (Homo sapiens), sequence (P08173 whole entry, looked up): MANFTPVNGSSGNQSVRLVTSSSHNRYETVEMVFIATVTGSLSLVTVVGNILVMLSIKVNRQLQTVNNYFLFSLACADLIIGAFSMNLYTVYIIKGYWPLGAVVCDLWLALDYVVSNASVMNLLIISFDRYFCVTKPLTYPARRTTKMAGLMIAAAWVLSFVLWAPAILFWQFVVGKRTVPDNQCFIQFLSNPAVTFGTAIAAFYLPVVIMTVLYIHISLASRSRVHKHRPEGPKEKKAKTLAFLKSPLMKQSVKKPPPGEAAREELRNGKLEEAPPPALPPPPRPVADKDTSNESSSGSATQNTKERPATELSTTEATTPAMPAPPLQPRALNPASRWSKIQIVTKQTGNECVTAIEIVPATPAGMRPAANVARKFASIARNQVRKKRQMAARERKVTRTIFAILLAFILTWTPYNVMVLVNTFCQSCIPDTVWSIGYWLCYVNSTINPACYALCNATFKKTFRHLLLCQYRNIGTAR

Regarding `Cc1nnc(C)c2c(C)n(-c3ccc(Br)cc3)c(C)c12`, in assay [1], the cell count was 305. Moreover, the inhibition in assay [1] is 2.5% (inactive); in assay [3] it was -47.7% (inactive); in assay [7], 18% (inactive); in assay [8] it was 27.9% (inactive). For the same compound, the inhibition of aggregation in assay [2] is -3.9% (inactive). For the same compound, the nuclei count was 104% in assay [2] and 111% in assay [3]. Moreover, the fluorescence slope in assay [4] was -0.497 (inactive); in assay [6], 0.00472 (inactive). For the same compound, in assay [5], the NADPH fluorescence slope was -4.6e-05 (inactive).

On to `Cc1cccc(-c2noc(CCC(=O)Nc3ccccc3)n2)c1`, for which the cell count in assay [1] turned out to be 430. Moreover, the inhibition is 9.5% (inactive) in assay [1], 68.5% (inactive) in assay [3], -7.26% (inactive) in assay [7] and -4.8% (inactive) in assay [8]. The inhibition of aggregation in assay [2] was 7.6% (inactive). The nuclei count in assay [2] was 92.6%; in assay [3] it was 140%. The fluorescence slope in assay [4] is -0.289 (inactive); in assay [6], 0.00559 (inactive). Also, the NADPH fluorescence slope in assay [5] was -2.3e-05 (inactive).

As for `Cc1cc(NS(=O)(=O)c2ccc(NC(=O)C(C)N3C(=O)c4ccccc4C3=O)cc2)nc(C)n1` (stereo not given), the cell count in assay [1] stood at 257. The inhibition in assay [1] was -2.1% (inactive); in assay [3], -11.1% (inactive); in assay [7], 14.9% (inactive); in assay [8] it was 18.8% (inactive). Also, the inhibition of aggregation in assay [2] is 4.6% (inactive). For the same compound, the results for the nuclei count in assay [2] and in assay [3] were 98.5% and 90.8%, respectively. The fluorescence slope is -0.557 (inactive) in assay [4] and 0.00257 (inactive) in assay [6]. In assay [5], the NADPH fluorescence slope was -5.8e-05 (inactive).

On to `Cc1cc(C)c2c(n1)sc1c(N3CCOCC3)ncnc12`, for which the cell count in assay [1] turned out to be 301. Further, the inhibition in assay [1] was -4.9% (inactive); in assay [3], -61.4% (inactive); in assay [7], 5.74% (inactive); in assay [8], -3.16% (inactive). Moreover, the inhibition of aggregation in assay [2] is -151% (inactive). The values for the nuclei count in assay [2] and in assay [3] were 0.6% and 121%, respectively. For the same compound, the fluorescence slope in assay [4] was -0.305 (inactive); in assay [6], 0.00639 (inactive). For the same compound, in assay [5], the NADPH fluorescence slope was -6.3e-05 (inactive).

Take `N#Cc1cn(CC(=O)N2CCCC2)c2ccccc12`: the cell count in assay [1] was 391. Besides, the inhibition in assay [1] was 3% (inactive); in assay [3], -18.5% (inactive); in assay [7], 17.7% (inactive); in assay [8], 22.5% (inactive). The inhibition of aggregation in assay [2] is -10.4% (inactive). The nuclei count in assay [2] amounted to 108%; in assay [3], 95.9%. The values for the fluorescence slope in assay [4] and in assay [6] were -0.562 (inactive) and 0.00355 (inactive), respectively. For the same compound, in assay [5], the NADPH fluorescence slope is -6.6e-05 (inactive).

For `CCNc1nc(OC)nc(Oc2ccc(=O)n(-c3ccccc3)n2)n1`, the cell count in assay [1] came to 769. Moreover, the inhibition is 6.8% (inactive) in assay [1], -86.7% (inactive) in assay [3], 16.1% (inactive) in assay [7] and 22% (inactive) in assay [8]. In addition, in assay [2], the inhibition of aggregation was 8.6% (inactive). Further, the nuclei count was 106% in assay [2] and 124% in assay [3]. Besides, the fluorescence slope in assay [4] was -0.261 (inactive); in assay [6], 0.00602 (inactive). The NADPH fluorescence slope in assay [5] was -3e-05 (inactive).

Regarding `CCOC(=O)c1sc(C)c2c(=O)n(CC)nnc12`, the cell count in assay [1] was determined as 304. For the same compound, the inhibition in assay [1] was 0.8% (inactive); in assay [3], -56% (inactive); in assay [7], 6.72% (inactive); in assay [8] it was 4.72% (inactive). For the same compound, the inhibition of aggregation in assay [2] was -14.4% (inactive). Further, the nuclei count in assay [2] came to 102%; in assay [3], 109%. Further, the fluorescence slope was -0.523 (inactive) in assay [4] and 0.00361 (inactive) in assay [6]. The NADPH fluorescence slope in assay [5] was -2.3e-06 (inactive).

On to `C=C(C)COc1ccc(-c2nc(N)ncc2Oc2ccccc2OCC)c(O)c1`, for which, in assay [1], the cell count is 291. Moreover, the inhibition in assay [1] is -11% (inactive); in assay [3] it was -17.8% (inactive); in assay [7], 17.7% (inactive); in assay [8], -3.29% (inactive). The inhibition of aggregation in assay [2] was -19.9% (inactive). The nuclei count was 111% in assay [2] and 114% in assay [3]. The fluorescence slope is -0.655 (inactive) in assay [4] and 0.00507 (inactive) in assay [6]. Also, in assay [5], the NADPH fluorescence slope is 4.1e-05 (inactive).

On to `CCCCNC(=O)c1cc(-c2ccc(F)cc2)on1`, for which, in assay [1], the cell count amounted to 240. In addition, the inhibition in assay [1] is -2.8% (inactive); in assay [3], -39.2% (inactive); in assay [7], -21.5% (inactive); in assay [8], -168% (inactive). In addition, in assay [2], the inhibition of aggregation was 5.2% (inactive). In addition, the figures for the nuclei count in assay [2] and in assay [3] were 106% and 120%, respectively. Moreover, the fluorescence slope in assay [4] was -0.483 (inactive); in assay [6], 0.00454 (inactive). For the same compound, in assay [5], the NADPH fluorescence slope is -3.3e-05 (inactive).

Regarding `O=C(CP(=O)(c1ccccc1)c1ccccc1)N1CCCCC1`, the cell count in assay [1] turned out to be 378. The inhibition was 6.6% (inactive) in assay [1], -29.8% (inactive) in assay [3], 18% (inactive) in assay [7] and 22.1% (inactive) in assay [8]. The inhibition of aggregation in assay [2] is -16% (inactive). Moreover, the nuclei count in assay [2] was found to be 105%; in assay [3], 107%. In addition, the fluorescence slope was -0.528 (inactive) in assay [4] and 0.00576 (inactive) in assay [6]. The NADPH fluorescence slope in assay [5] is -1.9e-05 (inactive).

As to `Cc1n[nH]c(C)c1S(=O)(=O)N1CCN(c2ccccn2)CC1`, the cell count in assay [1] came out at 407. Further, the inhibition is -8.5% (inactive) in assay [1], -43.6% (inactive) in assay [3], -0.889% (inactive) in assay [7] and 2.25% (inactive) in assay [8]. Moreover, the inhibition of aggregation in assay [2] was 12.4% (inactive). Moreover, the figures for the nuclei count in assay [2] and in assay [3] were 76% and 108%, respectively. The fluorescence slope in assay [4] was -0.485 (inactive); in assay [6], 0.00681 (inactive). In assay [5], the NADPH fluorescence slope was 5e-05 (inactive).

Turning to `CCNc1oc(COc2ccccc2F)nc1C#N`, the cell count in assay [1] came out at 318. Further, the inhibition was 14.7% (inactive) in assay [1], -8.8% (inactive) in assay [3], 0.938% (inactive) in assay [7] and -48.6% (inactive) in assay [8]. The inhibition of aggregation in assay [2] is -13.4% (inactive). Further, the nuclei count in assay [2] amounted to 106%; in assay [3] it was 94.1%. Moreover, the fluorescence slope is -0.578 (inactive) in assay [4] and 0.00601 (inactive) in assay [6]. Further, in assay [5], the NADPH fluorescence slope is -2.3e-07 (inactive).

For the compound `O=C(O)Cn1cc2c(n1)CCCC2`, in assay [1], the cell count worked out at 638. Moreover, the inhibition in assay [1] was 0.2% (inactive); in assay [3], 13.9% (inactive); in assay [7], 9.43% (inactive); in assay [8], 8.73% (inactive). Further, the inhibition of aggregation in assay [2] was -7.3% (inactive). Moreover, the values for the nuclei count in assay [2] and in assay [3] were 104% and 114%, respectively. In addition, the fluorescence slope is -0.395 (inactive) in assay [4] and 0.00644 (inactive) in assay [6]. Besides, the NADPH fluorescence slope in assay [5] was 6.4e-05 (inactive).

In the case of `CCOC(=O)C1=C(C)Nc2ncnn2C1c1cc(OC)ccc1OC` (stereo not given), the cell count in assay [1] came to 465. Moreover, the inhibition in assay [1] was 4.5% (inactive); in assay [3], -356% (inactive); in assay [7], 16.3% (inactive); in assay [8] it was 1.62% (inactive). Further, the inhibition of aggregation in assay [2] was -7.4% (inactive). Also, the nuclei count in assay [2] came to 97.1%; in assay [3] it was 126%. Moreover, the fluorescence slope was -0.236 (inactive) in assay [4] and 0.00778 (inactive) in assay [6]. Also, the NADPH fluorescence slope in assay [5] is -2.1e-05 (inactive).

As to `COc1ccc(-c2cnc(SCC(=O)Nc3ccc4c(c3)OCO4)n2Cc2ccco2)cc1`, the cell count in assay [1] worked out at 450. Besides, the inhibition is 17.8% (inactive) in assay [1], -1.8% (inactive) in assay [3], 2.4% (inactive) in assay [7] and 36.8% (inactive) in assay [8]. Besides, the inhibition of aggregation in assay [2] is -8.7% (inactive). Besides, the nuclei count in assay [2] is 105%; in assay [3], 110%. In addition, the fluorescence slope in assay [4] is -0.5 (inactive); in assay [6] it was 0.00501 (inactive). Further, the NADPH fluorescence slope in assay [5] is -2.5e-05 (inactive).
